Source: ChEMBL document CHEMBL4011638, “Semisynthetic Flavone-Derived Antimicrobials with Therapeutic Potential against Methicillin-Resistant Staphylococcus aureus (MRSA)” (J Med Chem, 2017)
Converted amounts (≈) assume the structure as drawn. The source made the active and inactive calls. The rule behind the calls is not given here.

Tests used:
[1] = test system: Staphylococcus aureus; assay: Induction of plasma membrane permeability in methicillin-resistant Staphylococcus aureus DM9808R assessed as increase in fluorescence intensity at 12.5 ug/ml measured every 1 sec for 50 mins by SYTOX green dye based fluorimetric assay; assay type: functional
How it was run: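 Exponential-phase MRSA DM9808R grown on TSA, washed twice and resuspended in PBS (10 mM, pH 7) to OD600 0.2. Cells were loaded with 0.3 μM SYTOX Green in the dark until fluorescence stabilized. Test samples were then added (final DMF 0.5%). Fluorescence at ex 504/em 523 nm was recorded every 1 s for 50 min. Biological replicates.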

[2] = test system: Bacillus cereus; assay: Antibacterial activity against Bacillus cereus ATCC 11778 after 24 hrs by broth microdilution method; assay type: functional; conditions: ATCC 11778, 24 h
How it was run: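 MIC by CLSI broth microdilution in cation-adjusted Mueller–Hinton broth, tubes. Compounds in H2O or DMF, diluted in PBS to 1000 μg/mL stocks, then serial 2-fold dilutions (final DMF 2.5%). Inoculum ~5×10^5 CFU/mL from TSA plates grown 35 °C 20 h. Incubation 35 °C 24 h; MIC = no visible growth vs control. Biological replicates.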

[3] = test system: Staphylococcus aureus; assay: Antibacterial activity against Staphylococcus aureus DM4001R after 24 hrs by broth microdilution method; assay type: functional
How it was run: (§1)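 Broth microdilution per CLSI in cation-adjusted Mueller−Hinton broth, in tubes. Compounds dissolved in H2O or DMF, then diluted in PBS to 1000 μg/mL stocks. Serial 2-fold dilutions were made, with final DMF 2.5%. Organisms were grown on TSA at 35 °C for 20 h and adjusted to ~5× 10^5 CFU/mL. Tubes were incubated at 35 °C for 24 h. MIC was the lowest concentration with no visible growth versus control. Biological replicates.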

[4] = test system: Lipid bilayer; assay: Membrane permeabilization activity in DOPE/DOPG large unilamellar liposomes assessed as leakage of calcein at 1:4 to 1:8 compound to lipid ratio by fluorescence assay
[5] = test system: Staphylococcus aureus; assay: Antibacterial activity against methicillin-resistant Staphylococcus aureus DM 21455 after 24 hrs by broth microdilution method; assay type: functional; conditions: DM 21455, 24 h; how it was run: as §1
[6] = test system: Staphylococcus aureus; assay: Antibacterial activity against methicillin-resistant Staphylococcus aureus DM 9808R after 24 hrs by broth microdilution method; assay type: functional; how it was run: as §1
[7] = test system: Staphylococcus aureus; assay: Antibacterial activity against methicillin-sensitive Staphylococcus aureus DM4299 after 24 hrs by broth microdilution method; assay type: functional; conditions: DM4299, 24 h; how it was run: as §1
[8] = test system: Staphylococcus aureus; assay: Antibacterial activity against methicillin-resistant Staphylococcus aureus DB68004 after 24 hrs by broth microdilution method; assay type: functional; conditions: DB68004, 24 h; how it was run: as §1
[9] = test system: Staphylococcus aureus; assay: Antibacterial activity against methicillin-resistant Staphylococcus aureus BAA-38 after 24 hrs by broth microdilution method; assay type: functional; conditions: BAA-38, 24 h; how it was run: as §1
[10] = Ratio of HC50 for New Zealand white rabbit RBC to MIC for methicillin-sensitive Staphylococcus aureus DM4583R
How it was run: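 HC50 measured on fresh New Zealand white rabbit RBCs, washed three times in PBS, at 4% v/v final. Cells were incubated with 2-fold serial dilutions (DMF final 0.5%) at 37 °C for 1 h, then centrifuged. Supernatant absorbance was read at 576 nm, with PBS as 0% and 2% Triton X-100 as 100% lysis. HC50 is the concentration lysing 50% of cells, divided by MIC from broth microdilution.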

[11] = test system: Staphylococcus aureus; assay: Antibacterial activity against methicillin-sensitive Staphylococcus aureus ATCC 29213 after 24 hrs by broth microdilution method; assay type: functional; conditions: ATCC 29213, 24 h; how it was run: as §1
[12] = test system: Staphylococcus aureus; assay: Antibacterial activity against methicillin-sensitive Staphylococcus aureus DM4583R after 24 hrs by broth microdilution method; assay type: functional; how it was run: as §1
[13] = test system: Staphylococcus aureus; assay: Antibacterial activity against methicillin-resistant Staphylococcus aureus ATCC 700699 after 24 hrs by broth microdilution method; assay type: functional; conditions: ATCC 700699, 24 h; how it was run: as §1
[14] = test system: Staphylococcus aureus; assay: Antibacterial activity against methicillin-sensitive Staphylococcus aureus DM4400R after 24 hrs by broth microdilution method; assay type: functional; how it was run: as §1
[15] = test system: Staphylococcus aureus; assay: Antibacterial activity against methicillin-resistant Staphylococcus aureus ATCC 43300 after 24 hrs by broth microdilution method; assay type: functional; conditions: ATCC 43300, 24 h; how it was run: as §1
[16] = test system: Staphylococcus aureus; assay: Antibacterial activity against methicillin-sensitive Staphylococcus aureus ATCC 29737 after 24 hrs by broth microdilution method; assay type: functional; conditions: ATCC 29737, 24 h; how it was run: as §1
[17] = test system: Staphylococcus aureus; assay: Antibacterial activity against methicillin-resistant Staphylococcus aureus DB6506 after 24 hrs by broth microdilution method; assay type: functional; conditions: DB6506, 24 h; how it was run: as §1
[18] = test system: Staphylococcus aureus; assay: Antibacterial activity against methicillin-resistant Staphylococcus aureus DB57964 after 24 hrs by broth microdilution method; assay type: functional; conditions: DB57964, 24 h; how it was run: as §1
[19] = test system: Staphylococcus aureus; assay: Antibacterial activity against methicillin-sensitive Staphylococcus aureus ATCC 6538 after 24 hrs by broth microdilution method; assay type: functional; conditions: ATCC 6538, 24 h; how it was run: as §1
[20] = test system: Staphylococcus aureus; assay: Ratio of MIC for Staphylococcus aureus ATCC 29213 after […] passages to MIC for Staphylococcus aureus ATCC 29213; assay type: functional
How it was run: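 Serial passage. Initial MIC was determined against S. aureus ATCC29213 by broth microdilution. Bacteria from duplicate tubes at 0.5× MIC were diluted to ~5 × 10^5 CFU/mL for the next MIC round. Each round was incubated at 35 °C for 24 h and the fold increase in MIC recorded. Gatifloxacin and norfloxacin served as comparators. Repeated for 17 passages, biological replicates.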

Compound | MIC [2] | MIC [3] | MIC [5] | MIC [6] | other results
COC(=O)[C@H](Cc1cnc[nH]1)NC(=O)COc1cc(O)c2c(=O)c(OCC(=O)N[C@@H](Cc3cnc[nH]3)C(=O)OC)c(-c3ccc(OC)cc3)oc2c1CC=C(C)C | > 63.5 µM | > 63.5 µM | > 63.5 µM | > 63.5 µM | Activity [1]: inactive; Activity [4]: < 5%
H-GIGKFLKKAKKFGKAFVKILKK-OH | – | – | – | – | MIC [7]: 16 to 64 µg/mL; MIC [8]: 16 to 64 µg/mL; MIC [9]: 16 to 64 µg/mL; Ratio [10]: 2 to 8; MIC [11]: 16 to 64 µg/mL; MIC [12]: 16 to 64 µg/mL; MIC [13]: 16 to 64 µg/mL; MIC [14]: 16 to 64 µg/mL; MIC [15]: 16 to 64 µg/mL; MIC [16]: 16 to 64 µg/mL; MIC [17]: 16 to 64 µg/mL; MIC [18]: 16 to 64 µg/mL; MIC [19]: 16 to 64 µg/mL
CCN(CC)CCCCCCCCOc1cc(O)c2c(=O)c(OCCCCCCCCN(CC)CC)c(-c3ccc(OC)cc3)oc2c1CC=C(C)C | > 50 µg/mL | > 50 µg/mL | > 50 µg/mL | > 50 µg/mL | –
COc1ccc(-c2oc3c(CC=C(C)C)c(OCC(=O)N[C@@H](CCCNC(=N)N)C(=O)OC(C)(C)C)cc(O)c3c(=O)c2OCC(=O)N[C@@H](CCCNC(=N)N)C(=O)OC(C)(C)C)cc1 | 3.4 µM | 3.4 µM | 6.8 µM | 3.4 µM | –
COC(=O)[C@H](CCCNC(=N)N)NC(=O)[C@H](CCCNC(=N)N)NC(=O)COc1cc(O)c2c(=O)c(OCC(=O)N[C@@H](CCCNC(=N)N)C(=O)N[C@@H](CCCNC(=N)N)C(=O)OC)c(-c3ccc(OC)cc3)oc2c1CC=C(C)C | 11 µM | 5.5 µM | 11 µM | 5.5 µM | –
CCN(CC)CCCCCCOc1cc(O)c2c(=O)c(OCCCCCCN(CC)CC)c(-c3ccc(OC)cc3)oc2c1CC=C(C)C | 12.5 µg/mL | 6.25 µg/mL | 3.13 µg/mL | 3.13 µg/mL | –
COc1ccc(-c2oc3c(CC=C(C)C)c(OCCBr)cc(O)c3c(=O)c2OCCBr)cc1 | 5 µM | 5 µM | 5 µM | 10 µM | –
CCn1cc(C(=O)O)c(=O)c2cc(F)c(N3CCNCC3)cc21 [NORFLOXACIN] | – | – | – | – | Ratio [20]: 128
CN[C@H](CC(C)C)C(=O)N[C@H]1C(=O)N[C@@H](CC(N)=O)C(=O)N[C@H]2C(=O)N[C@H]3C(=O)N[C@H](C(=O)N[C@H](C(=O)O)c4cc(O)cc(O)c4-c4cc3ccc4O)[C@H](O)c3ccc(c(Cl)c3)Oc3cc2cc(c3O[C@@H]2O[C@H](CO)[C@@H](O)[C@H](O)[C@H]2O[C@H]2C[C@](C)(N)[C@H](O)[C@H](C)O2)Oc2ccc(cc2Cl)[C@H]1O [VANCOMYCIN] | 1.1 µM | 1.1 µM | 1.1 µM | 2.2 µM | MIC [7]: 1.56 µg/mL (≈ 1.08 µM); MIC [8]: 1.56 µg/mL (≈ 1.08 µM); MIC [9]: 1.56 µg/mL (≈ 1.08 µM); MIC [11]: 1.56 µg/mL (≈ 1.08 µM); MIC [12]: 1.56 µg/mL (≈ 1.08 µM); MIC [13]: 1.56 µg/mL (≈ 1.08 µM); MIC [14]: 0.78 µg/mL (≈ 0.538 µM); MIC [15]: 0.78 µg/mL (≈ 0.538 µM); MIC [16]: 0.78 µg/mL (≈ 0.538 µM); MIC [17]: 0.78 µg/mL (≈ 0.538 µM); MIC [18]: 0.78 µg/mL (≈ 0.538 µM); MIC [19]: 0.78 µg/mL (≈ 0.538 µM)
